Test results: publication PMC3502072 (Molecular cancer therapeutics, 2012)
pIC50: −log10 of the molar value. Entries after “also recorded” stand apart in the source; their conditions may differ.

Tests used:
[1] = system: MM cells (RPMI-8226, NCI-H929, U266B1, MM.1S); assay: CellTiter-Glo cell viability, multiple myeloma cell lines; format: cell-based, human; settings: 24 h; for Concentrations that significantly reduced MM cell viability: RPMI-8226 cells
[2] = Pilot toxicity study, body condition scoring; format: in vivo, mice
Summary of the method: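 Pilot tolerability study in a small cohort of mice. Doses were chosen from a range based on NCI DTP toxicity data. A single dose was given, and toxicity was assessed qualitatively by body condition scoring.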

[3] = system: NCI-H929 subcutaneous xenografted tumors; assay: MM subcutaneous plasmacytoma model; format: in vivo, hairless SCID mice; settings: for Tumor growth delay relative to vehicle-treated controls: 5 mg/kg
[4] = system: primary CD138-positive plasma cells from MM patient bone marrow biopsies; assay: Cell viability of primary MM patient plasma cells; format: cell-based, human; settings: 24 h; cells from 2 patients
Summary of the method: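 Bone marrow aspirates from MM patients were separated on Ficoll-Paque. CD138+ plasma cells were isolated with magnetic anti-CD138 beads, and purity was checked by FACS. Cells were cultured in RPMI 1640 with 10% FBS and gentamycin at 37°C and 5% CO2, then treated with the test compound at a range of concentrations for 24 h. Viability was read by CellTiter-Glo luminescence; mean ± S.E (n=3).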

[5] = system: human cell lines derived from multiple tumor types; assay: CellTiter-Glo cell viability, panel of tumor cell lines; format: cell-based
[6] = target: CDK9 (Homo sapiens, UniProt P50750); settings: cited from earlier work
Sequence of CDK9 (Homo sapiens, UniProt P50750) (P50750 whole entry): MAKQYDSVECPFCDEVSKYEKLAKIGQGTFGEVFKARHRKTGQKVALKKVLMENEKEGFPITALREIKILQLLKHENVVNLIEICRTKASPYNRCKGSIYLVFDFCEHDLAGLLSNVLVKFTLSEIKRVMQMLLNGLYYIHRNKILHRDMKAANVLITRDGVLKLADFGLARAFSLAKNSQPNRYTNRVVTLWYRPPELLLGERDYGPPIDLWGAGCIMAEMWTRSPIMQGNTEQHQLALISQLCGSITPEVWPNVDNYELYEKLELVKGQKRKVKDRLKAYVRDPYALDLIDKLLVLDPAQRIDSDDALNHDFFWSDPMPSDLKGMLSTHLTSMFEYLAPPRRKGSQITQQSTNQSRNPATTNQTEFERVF
Sequence of CDK9 (Homo sapiens, UniProt P50750) (O60563 whole entry partner): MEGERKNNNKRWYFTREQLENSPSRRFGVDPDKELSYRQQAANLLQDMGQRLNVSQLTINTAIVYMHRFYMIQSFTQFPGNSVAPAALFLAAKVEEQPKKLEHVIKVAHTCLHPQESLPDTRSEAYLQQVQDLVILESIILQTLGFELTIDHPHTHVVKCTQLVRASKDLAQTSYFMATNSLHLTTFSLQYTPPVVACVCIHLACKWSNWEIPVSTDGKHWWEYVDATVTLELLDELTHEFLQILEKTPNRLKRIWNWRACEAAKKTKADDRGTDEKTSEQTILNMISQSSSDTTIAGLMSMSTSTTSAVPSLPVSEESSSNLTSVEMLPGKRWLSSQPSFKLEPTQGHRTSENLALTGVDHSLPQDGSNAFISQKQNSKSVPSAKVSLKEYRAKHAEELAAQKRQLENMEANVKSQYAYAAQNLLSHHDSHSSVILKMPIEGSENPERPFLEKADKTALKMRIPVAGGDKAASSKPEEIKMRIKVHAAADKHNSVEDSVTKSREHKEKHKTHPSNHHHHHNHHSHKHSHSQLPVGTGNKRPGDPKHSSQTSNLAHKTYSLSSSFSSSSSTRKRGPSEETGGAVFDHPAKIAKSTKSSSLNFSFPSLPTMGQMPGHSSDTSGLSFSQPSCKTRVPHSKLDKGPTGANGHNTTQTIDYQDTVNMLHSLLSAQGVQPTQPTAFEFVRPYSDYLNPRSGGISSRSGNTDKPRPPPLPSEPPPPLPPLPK

[7] = system: PKC; settings: cited from earlier work
[8] = system: H460, A172, HT29, HepG2, hFOB and MRC-5 cells; format: cell-based, human; settings: 500 nM, 16 hours
[9] = system: RPMI-8226 cells; assay: Apoptosis, cleaved caspase-3 flow cytometry in MM cells; format: cell-based, human; settings: 16 hours
[10] = target: CDK1/cyclin B (Homo sapiens, UniProt P06493); assay: HotSpot in vitro kinase assay CDK1/cyclin B; format: biochemical; settings: read-out: IC50 CDK1/cyclin B
Sequence of CDK1/cyclin B (P06493 whole entry): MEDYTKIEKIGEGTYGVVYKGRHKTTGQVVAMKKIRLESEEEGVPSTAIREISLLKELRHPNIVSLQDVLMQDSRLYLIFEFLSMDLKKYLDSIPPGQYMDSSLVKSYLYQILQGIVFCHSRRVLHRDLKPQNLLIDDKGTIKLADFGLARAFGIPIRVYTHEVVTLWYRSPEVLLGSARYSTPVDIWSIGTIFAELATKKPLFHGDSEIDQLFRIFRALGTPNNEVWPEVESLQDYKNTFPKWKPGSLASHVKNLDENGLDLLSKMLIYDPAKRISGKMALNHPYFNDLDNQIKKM
Sequence of CDK1/cyclin B (P14635 whole entry partner): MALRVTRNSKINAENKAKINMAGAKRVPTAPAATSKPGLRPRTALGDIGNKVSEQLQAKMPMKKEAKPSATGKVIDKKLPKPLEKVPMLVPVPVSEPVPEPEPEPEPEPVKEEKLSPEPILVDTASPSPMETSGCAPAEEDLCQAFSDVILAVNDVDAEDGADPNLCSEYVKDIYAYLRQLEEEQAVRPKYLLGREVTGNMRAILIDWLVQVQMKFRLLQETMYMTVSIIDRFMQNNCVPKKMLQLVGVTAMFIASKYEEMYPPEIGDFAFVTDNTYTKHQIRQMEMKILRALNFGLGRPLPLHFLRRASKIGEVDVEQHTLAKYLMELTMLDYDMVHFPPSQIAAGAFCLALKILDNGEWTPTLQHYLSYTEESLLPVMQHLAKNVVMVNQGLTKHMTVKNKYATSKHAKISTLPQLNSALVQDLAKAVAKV

[11] = target: CDK7/cyclin H (Homo sapiens, UniProt P50613); assay: HotSpot in vitro kinase assay CDK7/cyclin H; format: biochemical; settings: read-out: IC50 CDK7/cyclin H
Sequence of CDK7/cyclin H (P50613 whole entry): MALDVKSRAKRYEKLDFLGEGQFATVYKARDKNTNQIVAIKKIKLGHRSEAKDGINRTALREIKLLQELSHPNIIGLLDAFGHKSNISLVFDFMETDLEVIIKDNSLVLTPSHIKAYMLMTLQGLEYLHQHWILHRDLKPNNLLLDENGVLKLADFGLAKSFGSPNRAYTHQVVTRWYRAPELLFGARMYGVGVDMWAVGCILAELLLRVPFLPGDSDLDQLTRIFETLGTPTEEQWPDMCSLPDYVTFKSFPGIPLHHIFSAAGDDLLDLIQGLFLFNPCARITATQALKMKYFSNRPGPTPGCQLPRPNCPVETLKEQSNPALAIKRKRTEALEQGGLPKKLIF
Sequence of CDK7/cyclin H (P51946 whole entry partner): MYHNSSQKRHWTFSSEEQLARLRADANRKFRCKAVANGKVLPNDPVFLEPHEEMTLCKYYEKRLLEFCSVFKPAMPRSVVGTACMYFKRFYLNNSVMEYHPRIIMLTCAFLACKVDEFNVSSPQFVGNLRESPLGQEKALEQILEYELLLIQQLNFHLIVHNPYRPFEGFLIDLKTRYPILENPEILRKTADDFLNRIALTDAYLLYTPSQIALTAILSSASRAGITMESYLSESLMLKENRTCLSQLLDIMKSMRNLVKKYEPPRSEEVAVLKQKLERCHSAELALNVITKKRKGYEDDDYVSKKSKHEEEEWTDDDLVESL
Sequence of CDK7/cyclin H (P51948 whole entry partner): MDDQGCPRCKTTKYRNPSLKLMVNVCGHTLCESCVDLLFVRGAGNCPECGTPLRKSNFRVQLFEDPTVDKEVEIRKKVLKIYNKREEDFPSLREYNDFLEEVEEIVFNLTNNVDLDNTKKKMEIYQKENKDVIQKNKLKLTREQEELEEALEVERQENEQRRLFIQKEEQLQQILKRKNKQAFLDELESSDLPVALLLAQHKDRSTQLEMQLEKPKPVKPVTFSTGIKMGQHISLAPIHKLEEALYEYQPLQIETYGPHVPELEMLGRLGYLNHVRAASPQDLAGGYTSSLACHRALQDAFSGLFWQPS

[12] = Serum biochemistry and complete blood count in immunocompetent mice; format: in vivo; settings: C57BL/6 mice
[13] = system: cyclin D1, c-Maf, c-Myc, L-Myc; assay: Expression of MM oncogenes, Western blot and RT-PCR; format: cell-based, human; settings: 250 nM
[14] = target: CDK9/cyclin K (Homo sapiens, UniProt P50750); settings: read-out: IC50 CDK9/cyclin K kinase activity
Sequence of CDK9/cyclin K (P50750 whole entry): as the sequence (P50750 whole entry) above
Sequence of CDK9/cyclin K (O75909 whole entry partner): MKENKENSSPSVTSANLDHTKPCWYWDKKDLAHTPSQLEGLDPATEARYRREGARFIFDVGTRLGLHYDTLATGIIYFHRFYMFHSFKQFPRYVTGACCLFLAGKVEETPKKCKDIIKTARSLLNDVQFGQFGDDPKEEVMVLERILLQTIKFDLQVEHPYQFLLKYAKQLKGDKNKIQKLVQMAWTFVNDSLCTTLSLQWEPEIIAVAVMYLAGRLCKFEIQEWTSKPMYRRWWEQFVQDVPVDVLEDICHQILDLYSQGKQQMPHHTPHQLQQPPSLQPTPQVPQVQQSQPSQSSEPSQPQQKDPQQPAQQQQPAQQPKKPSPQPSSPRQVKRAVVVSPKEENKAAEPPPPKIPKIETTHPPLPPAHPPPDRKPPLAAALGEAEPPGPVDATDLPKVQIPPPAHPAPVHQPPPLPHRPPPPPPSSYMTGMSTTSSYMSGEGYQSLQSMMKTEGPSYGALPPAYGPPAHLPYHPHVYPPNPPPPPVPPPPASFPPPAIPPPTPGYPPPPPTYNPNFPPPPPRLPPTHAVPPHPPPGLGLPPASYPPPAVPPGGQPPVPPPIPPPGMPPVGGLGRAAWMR

[15] = target: CDK4/cyclin D1 (Homo sapiens, UniProt P11802); assay: HotSpot in vitro kinase assay CDK4/cyclin D1; format: biochemical; settings: read-out: IC50 CDK4/cyclin D1
Sequence of CDK4/cyclin D1 (P11802 whole entry): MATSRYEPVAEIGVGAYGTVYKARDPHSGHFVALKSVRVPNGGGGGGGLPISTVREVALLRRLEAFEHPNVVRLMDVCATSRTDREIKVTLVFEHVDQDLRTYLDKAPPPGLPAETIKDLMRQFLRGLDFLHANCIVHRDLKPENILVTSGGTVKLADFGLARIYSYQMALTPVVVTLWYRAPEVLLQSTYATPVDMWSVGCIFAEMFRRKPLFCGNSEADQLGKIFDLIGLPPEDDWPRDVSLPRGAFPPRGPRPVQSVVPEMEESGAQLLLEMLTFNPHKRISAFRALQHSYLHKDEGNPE
Sequence of CDK4/cyclin D1 (P24385 whole entry partner): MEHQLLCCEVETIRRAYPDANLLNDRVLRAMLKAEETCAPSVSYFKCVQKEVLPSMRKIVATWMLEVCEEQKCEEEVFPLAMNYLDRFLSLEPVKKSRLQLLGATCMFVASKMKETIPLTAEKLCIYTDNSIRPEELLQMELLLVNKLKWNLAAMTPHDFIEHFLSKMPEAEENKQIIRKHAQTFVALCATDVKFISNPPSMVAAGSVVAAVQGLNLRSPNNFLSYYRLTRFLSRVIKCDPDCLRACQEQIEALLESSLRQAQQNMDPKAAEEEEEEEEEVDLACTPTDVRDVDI

[16] = system: CDK9; assay: CDK9 signaling, Western blots in MM cells; format: cell-based, human; settings: NCI-H929 cells, 2 hours
[17] = system: NCI-H929 and CD138+ MM patient bone marrow cells; assay: Cell viability, SLM6 with bortezomib; format: cell-based, human; settings: single agents
[18] = system: CDK7; assay: RNA polymerase II Ser5 phosphorylation; format: cell-based, human; settings: NCI-H929 cells, 2 hours
[19] = target: CDK9/cyclin T1 (Homo sapiens, UniProt P50750); settings: read-out: IC50 CDK9/cyclin T1 kinase activity
Sequence of CDK9/cyclin T1 (P50750 whole entry): as the sequence (P50750 whole entry) above
Sequence of CDK9/cyclin T1 (O60563 whole entry partner): as the sequence (O60563 whole entry partner) above

[20] = target: CDK2/cyclin A (Homo sapiens, UniProt P24941); settings: read-out: IC50 CDK2/cyclin A
[21] = system: RPMI-8226/NIH-3T3 tumors; assay: RPMI-8226-GFP/NIH-3T3 co-injection xenograft model
[22] = system: PKC; assay: Phorbol ester-induced PKC and ERK phosphorylation in MM cells; format: cell-based, human; settings: MM cells stimulated with phorbol-12-myristate-13-acetate
[23] = cited from earlier work

SMILES: O=c1[nH]cc(F)c(=O)[nH]1 [5′-fluorouracil]
- Effect on MM cell viability [1]: relatively insensitive

SMILES: [Cl-].[Li+] [LiCl, lithium chloride]
- Effect on MM cell viability [1]: neither LiCl nor purvalanol A reduced MM cell viability; also recorded: relatively insensitive

SMILES: O=C1NC(=NCc2cccs2)S/C1=C\c1ccc2ncccc2c1 [RO3306]
- Effect on MM cell viability [1]: relatively insensitive

SMILES: Cl.NNc1c(C(N)=O)c2c(N)ncnc2n1C1OC(CO)C(O)C1O (stereo not drawn) [SLM3 HCl]
- Toxicity by body condition scoring ([2]; single dose of 25 mg/kg): no overt toxicity
- Effect on the growth of MM tumors ([3]; 25 mg/kg, weekly i.p.): no effect

SMILES: NNc1c(C(N)=O)c2c(N)ncnc2n1[C@@H]1O[C@H](CO)[C@@H](O)[C@H]1O [SLM3]
- Activity on cell viability of primary plasma cells [4]: confirmed this activity
- Sensitivity of MM cells relative to other tumor types ([5]; MM cell lines and primary patient plasma cells vs other tumor types): 3 to 10 times
- pIC50 ([5]; read-out: IC50, cell viability, 24 h, breast, colon, lung, hepatocellular, glioma and one of two pancreatic cancer cell lines): < 5.70
- Activity against CDK9 in vitro [6]: modest activity
- Activity against PKC in vitro [7]: modest activity
- Effect on MM cell viability [1]: superior activity compared to other nucleoside analogs
- Concentrations that significantly reduced MM cell viability [1]: less than 250 nM
- pIC50 ([1]; read-out: IC50, cell viability, MM cells): 6.40 to 6.70
- Apoptosis (active caspase-3 positive cells) [8]: negligible levels of apoptosis
- Apoptotic marker cleaved caspase-3 ([9]; RPMI-8226, increasing concentrations): dose-dependent increase

SMILES: N/C(=N\O)c1cn(C2OC(CO)C(O)C2O)c2ncnc(N)c12 (stereo not drawn) [SLM5]
- Toxicity by body condition scoring ([2]; single dose of 5 mg/kg): no overt toxicity
- Tumor growth delay relative to vehicle-treated controls ([3]; weekly i.p.): 7 days
- Concentrations that significantly reduced MM cell viability [1]: less than 250 nM

SMILES: N/N=C(\N)c1cn(C2OC(CO)C(O)C2O)c2ncnc(N)c12 (stereo not drawn) [SLM6]
- pIC50 [10]: > 6.52
- pIC50 [11]: < 5.00
- Effects on normal hematopoiesis, complete blood count with differential [12]: no effects on normal hematopoiesis in vivo other than modest thrombocytopenia
- Systemic toxicity by serum biochemistry [12]: no signs of systemic toxicity
- c-Myc and cyclin D1 mRNA transcripts (RT-PCR) ([13]; 6 hours, RPMI-8226 and U266B1 cells): decreased c-Myc and cyclin D1 mRNA transcripts
- Oncogene protein expression (Western blot) ([13]; time course, U266B1, RPMI-8226, NCI-H929 cells): repressed the expression of cyclin D1 in U266B1 cells and c-Maf expression in RPMI-8226 cells; also recorded: repressed c-Myc protein levels in RPMI-8226 and NCI-H929 cells, and suppressed L-Myc expression in U266B1 cells
- pIC50 [14]: 6.55
- Toxicity by body condition scoring ([2]; single dose of 1 mg/kg): no overt toxicity
- Apoptotic markers in tumors (immunohistochemistry) ([3]; 1 mg/kg i.p., 48 hours): regions of intense cleaved caspase-3 and cleaved caspase-8 immunostaining
- Duration of sustained anti-tumor activity ([3]; 1 mg/kg i.p., single dose on day 1): 5 weeks
- pIC50 [15]: < 5.00
- Lowest concentration inhibiting phosphorylation of RNA polymerase II at Ser2 [16]: 250 nM
- Phosphorylation of CDK9 at Thr186 [16]: inhibited phosphorylation of CDK9 at Thr186
- Sensitivity of MM cell lines and primary patient plasma cells to single agent [17]: sensitive
- Effect on MM cell viability [1]: able to reduce the viability of MM cells
- Concentrations that significantly reduced MM cell viability [1]: less than 250 nM
- Phosphorylation of RNA polymerase II at Ser5 [18]: no effect
- pIC50 [19]: 6.88
- pIC50 [20]: > 6.52
- Size of MM tumors relative to vehicle-treated controls ([21]; 0.5 mg/kg, weekly i.p.): significantly reduced the size of MM tumors
- Time to evident anti-MM effects after first treatment ([21]; 0.5 mg/kg, weekly i.p.): ≤ 7 days
- Mouse body weight or body condition scoring ([21]; repeated dosing, 0.5 mg/kg weekly i.p.): no effect
- Phorbol ester-induced PKC or ERK phosphorylation [22]: no effect

SMILES: N=C(N)c1cn(C2OC(CO)C(O)C2O)c2ncnc(N)c12 (stereo not drawn) [SLM7]
- Toxicity by body condition scoring ([2]; single dose of 5 mg/kg): no overt toxicity
- Tumor growth delay relative to vehicle-treated controls ([3]; weekly i.p.): 7 days
- Concentrations that significantly reduced MM cell viability [1]: less than 250 nM

SMILES: O=C1Cc2c([nH]c3ccc([N+](=O)[O-])cc23)-c2ccccc2N1 [alsterpaullone]
- Effect on MM cell viability [1]: micromolar concentrations of alsterpaullone) were able to reduce the viability of MM cells

SMILES: CC(C)C[C@H](NC(=O)[C@H](Cc1ccccc1)NC(=O)c1cnccn1)B(O)O [bortezomib, reference compound]
- Sensitivity of MM cell lines and primary patient plasma cells to single agent [17]: sensitive

SMILES: Nc1nc(Cl)nc2c1ncn2[C@H]1C[C@H](O)[C@@H](CO)O1 [cladribine]
- Effect on MM cell viability [1]: relatively insensitive

SMILES: CN1CC[C@H](c2c(O)cc(O)c3c(=O)cc(-c4ccccc4Cl)oc23)[C@H](O)C1 [flavopiridol, reference compound]
- Effect on MM cell viability [1]: able to reduce the viability of MM cells
- Anti-MM activity in vivo ([21]; 5.0 mg/kg, weekly i.p.): no anti-MM activity

SMILES: Nc1ccn([C@@H]2O[C@H](CO)[C@@H](O)C2(F)F)c(=O)n1 [gemcitabine]
- Effect on MM cell viability [1]: relatively insensitive

SMILES: CC(C)[C@H](CO)Nc1nc(Nc2cccc(Cl)c2)c2ncn(C(C)C)c2n1 [purvalanol A]
- Effect on MM cell viability [1]: neither LiCl nor purvalanol A reduced MM cell viability; also recorded: relatively insensitive

SMILES: CC[C@H](CO)Nc1nc(NCc2ccccc2)c2ncn(C(C)C)c2n1 [roscovitine]
- Effect on MM cell viability [1]: relatively insensitive

SMILES: NC(=O)c1cn([C@@H]2O[C@H](CO)[C@@H](O)[C@H]2O)c2ncnc(N)c12 [sangivamycin, reference compound]
- Safety in humans, phase I trial [23]: demonstrated the safety of this compound in humans
- Activity against PKC [7]: known to inhibit PKC
- Concentrations that significantly reduced MM cell viability [1]: less than 250 nM
- MM cell apoptosis (cleaved caspase-3 positive cells) ([9]; RPMI-8226, 500 nM): 60-80%
- Phorbol ester-induced PKC or ERK phosphorylation [22]: significantly reduced phosphorylation of both kinases
